Test results published in ChEMBL document CHEMBL3124924, “Bifunctional ethyl 2-amino-4-methylthiazole-5-carboxylate derivatives: synthesis and in vitro biological evaluation as antimicrobial and anticancer agents” (2014).
Converted amounts (≈) assume the structure as drawn. One block for each compound: values may come before it. The source made the active and inactive calls. The rule behind the calls is not given here.

Key:
NCI-H226 = test: Cytotoxicity against human NCI-H226 cells assessed as growth inhibition at 10 uM after 48 hrs by SRB assay; assay type: functional; conditions: NCI-H226, 48 h, read-out: GI
Summary of the method: (§1)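 NCI-60 one-dose primary screen run by the NCI Drug Evaluation Branch across the full 60-line panel. Single high-dose treatment with 48 h continuous drug exposure. Cell growth estimated by sulforhodamine B protein staining. Results given as percent growth of treated cells and expressed as percentage growth inhibition.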

[1] = Cytotoxicity against human UO31 cells assessed as growth inhibition at 10 uM after 48 hrs by SRB assay; assay type: functional; conditions: UO-31, 48 h, read-out: GI; summary of the method: as §1
[2] = Cytotoxicity against human Hs578T cells assessed as growth inhibition at 10 uM after 48 hrs by SRB assay; assay type: functional; conditions: Hs-578T, read-out: GI; summary of the method: as §1
K562 = test: Cytotoxicity against human K562 cells assessed as growth inhibition at 10 uM after 48 hrs by SRB assay; assay type: functional; conditions: K562, 48 h, read-out: GI; summary of the method: as §1
Bacillus spizizenii [3] = test: Antibacterial activity against Bacillus subtilis ATCC 6633 assessed as growth inhibition after 48 hrs by two-fold serial dilution assay; assay type: functional; conditions: ATCC 6633, 48 h
Summary of the method: (§2)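 Twofold serial broth dilution run on compounds giving inhibition zones of 13 mm or more. Organisms pre-grown in suitable broth at 37 °C, 24 h for bacteria and 48 h for fungi. Dilution series 200, 100, 50, 25, 12.5, 6.25. Each 5 mL tube inoculated with 0.1 mL and incubated 37 °C for 48 h. Tubes scored for presence or absence of growth.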

PC-3 = test: Cytotoxicity against human PC3 cells assessed as growth inhibition at 10 uM after 48 hrs by SRB assay; assay type: functional; conditions: PC-3, 48 h, read-out: GI; summary of the method: as §1
Escherichia coli [4] = test: Bactericidal activity against Escherichia coli ATCC 25922 after 18 hrs; assay type: functional; conditions: ATCC 25922, 18 h
Summary of the method: (§3)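 Continuation of the broth-dilution MIC test. A loopful from each tube without visible growth spread on a quarter of a Mueller-Hinton agar plate and incubated 18 h. Lowest concentration giving no growth on subculture taken as the MBC.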

HCT-116 = test: Cytotoxicity against human HCT116 cells assessed as growth inhibition at 10 uM after 48 hrs by SRB assay; assay type: functional; conditions: HCT-116, 48 h, read-out: GI; summary of the method: as §1
Staphylococcus aureus [5] = test: Antibacterial activity against Staphylococcus aureus ATCC 6538 assessed as growth inhibition at 1 mg/mL after 24 hrs by agar-cup diffusion method; assay type: functional; conditions: ATCC 6538, 24 h, read-out: DIZ
Summary of the method: (§4)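 Agar-cup diffusion: 1 mL of 6 h broth culture seeded per 100 mL molten sterile agar at 45 °C and poured into plates. 8 mm cups cut, each filled with 0.1 mL of 1 mg/mL test solution. Incubated 37 °C for 24 h, 48 h for C. albicans. DMSO control per organism. Inhibition zone diameter in mm, mean of three measurements.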

Staphylococcus aureus [6] = test: Antibacterial activity against Staphylococcus aureus ATCC 6538 assessed as growth inhibition after 48 hrs by two-fold serial dilution assay; assay type: functional; conditions: ATCC 6538, 48 h; summary of the method: as §2
SK-MEL-5 = test: Cytotoxicity against human SK-MEL-5 cells assessed as growth inhibition at 10 uM after 48 hrs by SRB assay; assay type: functional; conditions: SK-MEL-5, 48 h, read-out: GI; summary of the method: as §1
Aspergillus niger = test: Antifungal activity against Aspergillus niger assessed as growth inhibition at 1 mg/mL after 24 hrs by agar-cup diffusion method; assay type: functional, organism-based; summary of the method: as §4
CCRF-CEM = test: Cytotoxicity against human CCRF-CEM cells assessed as growth inhibition at 10 uM after 48 hrs by SRB assay; assay type: functional; conditions: read-out: GI; summary of the method: as §1
MCF7 = test: Cytotoxicity against human MCF7 cells assessed as growth inhibition at 10 uM after 48 hrs by SRB assay; assay type: functional; conditions: MCF7, 48 h, read-out: GI; summary of the method: as §1
UACC-62 = test: Cytotoxicity against human UACC62 cells assessed as growth inhibition at 10 uM after 48 hrs by SRB assay; assay type: functional; conditions: UACC-62, 48 h, read-out: GI; summary of the method: as §1
T47D = test: Cytotoxicity against human T47D cells assessed as growth inhibition at 10 uM after 48 hrs by SRB assay; assay type: functional; conditions: read-out: GI; summary of the method: as §1
Pseudomonas aeruginosa [7] = test: Antibacterial activity against Pseudomonas aeruginosa ATCC 27853 assessed as growth inhibition after 48 hrs by two-fold serial dilution assay; assay type: functional; conditions: ATCC 27853, 48 h; summary of the method: as §2
SK-MEL-2 = test: Cytotoxicity against human SK-MEL-2 cells assessed as growth inhibition at 10 uM after 48 hrs by SRB assay; assay type: functional; conditions: SK-MEL-2, 48 h, read-out: GI; summary of the method: as §1
SNB-75 = test: Cytotoxicity against human SNB75 cells assessed as growth inhibition at 10 uM after 48 hrs by SRB assay; assay type: functional; conditions: SNB-75, 48 h, read-out: GI; summary of the method: as §1
MDA-MB-468 = test: Cytotoxicity against human MDA-MB-468 cells assessed as growth inhibition at 10 uM after 48 hrs by SRB assay; assay type: functional; conditions: MDA-MB-468, 48 h, read-out: GI; summary of the method: as §1
Escherichia coli [8] = test: Antibacterial activity against Escherichia coli ATCC 25922 assessed as growth inhibition after 48 hrs by two-fold serial dilution assay; assay type: functional; conditions: ATCC 25922, 48 h; summary of the method: as §2
Pseudomonas aeruginosa [9] = test: Antibacterial activity against Pseudomonas aeruginosa ATCC 27853 assessed as growth inhibition at 1 mg/mL after 24 hrs by agar-cup diffusion method; assay type: functional; conditions: ATCC 27853, 24 h, read-out: DIZ; summary of the method: as §4
Staphylococcus aureus [10] = test: Bactericidal activity against Staphylococcus aureus ATCC 6538 after 18 hrs; assay type: functional; conditions: ATCC 6538, 18 h; summary of the method: as §3
HCC 2998 = test: Cytotoxicity against human HCC2998 cells assessed as growth inhibition at 10 uM after 48 hrs by SRB assay; assay type: functional; conditions: HCC 2998, 48 h, read-out: GI; summary of the method: as §1
U-251 = test: Cytotoxicity against human U251 cells assessed as growth inhibition at 10 uM after 48 hrs by SRB assay; assay type: functional; conditions: U-251, 48 h, read-out: GI; summary of the method: as §1
IGROV-1 = test: Cytotoxicity against human IGROV1 cells assessed as growth inhibition at 10 uM after 48 hrs by SRB assay; assay type: functional; conditions: IGROV-1, 48 h, read-out: GI; summary of the method: as §1
Bacillus spizizenii [11] = test: Antibacterial activity against Bacillus subtilis ATCC 6633 assessed as growth inhibition at 1 mg/mL after 24 hrs by agar-cup diffusion method; assay type: functional; conditions: ATCC 6633, 24 h, read-out: DIZ; summary of the method: as §4
HCT-15 = test: Cytotoxicity against human HCT15 cells assessed as growth inhibition at 10 uM after 48 hrs by SRB assay; assay type: functional; conditions: HCT-15, 48 h, read-out: GI; summary of the method: as §1
NCI-H522 = test: Cytotoxicity against human NCI-H522 cells assessed as growth inhibition at 10 uM after 48 hrs by SRB assay; assay type: functional; conditions: NCI-H522, 48 h, read-out: GI; summary of the method: as §1
RPMI-8226 = test: Cytotoxicity against human RPMI8226 cells assessed as growth inhibition at 10 uM after 48 hrs by SRB assay; assay type: functional; conditions: RPMI-8226, 48 h, read-out: GI; summary of the method: as §1
Pseudomonas aeruginosa [12] = test: Bactericidal activity against Pseudomonas aeruginosa ATCC 27853 after 18 hrs; assay type: functional; conditions: ATCC 27853, 18 h; summary of the method: as §3
A498 = test: Cytotoxicity against human A498 cells assessed as growth inhibition at 10 uM after 48 hrs by SRB assay; assay type: functional; conditions: A498, 48 h, read-out: GI; summary of the method: as §1

MIC (Bacillus spizizenii [3]): 25 µg/mL (≈ 85.8 µM)
MIC (Staphylococcus aureus [6]): 12.5 µg/mL (≈ 42.9 µM)
MIC (Pseudomonas aeruginosa [7]): 50 µg/mL (≈ 172 µM)
MIC (Escherichia coli [8]): 12.5 µg/mL (≈ 42.9 µM)
SMILES: Cc1nc(NC(=O)Nc2ccccc2)sc1C(=O)NN
inhibition of growth at 10 µM (NCI-H226): 2.53%
inhibition of growth at 10 µM [1]: 28%
inhibition of growth at 10 µM [2]: 2.83%
inhibition of growth at 10 µM (K562): < 10%
inhibition of growth at 10 µM (PC-3): < 10%
MBC (Escherichia coli [4]): 12.5 µg/mL (≈ 42.9 µM)
inhibition of growth at 10 µM (HCT-116): 10.5%
zone of inhibition at 1000 µg/mL (Staphylococcus aureus [5]): > 13 mm
inhibition of growth at 10 µM (SK-MEL-5): 2.35%
growth inhibition (GI) (Aspergillus niger): inactive
inhibition of growth at 10 µM (CCRF-CEM): < 10%
inhibition of growth at 10 µM (MCF7): 2.96%
inhibition of growth at 10 µM (UACC-62): 11.9%
inhibition of growth at 10 µM (T47D): < 10%
inhibition of growth at 10 µM (SK-MEL-2): 37.8%
inhibition of growth at 10 µM (SNB-75): < 10%
inhibition of growth at 10 µM (MDA-MB-468): < 10%
zone of inhibition at 1000 µg/mL (Pseudomonas aeruginosa [9]): > 13 mm
MBC (Staphylococcus aureus [10]): 12.5 µg/mL (≈ 42.9 µM)
inhibition of growth at 10 µM (HCC 2998): 6.85%
inhibition of growth at 10 µM (U-251): < 10%
inhibition of growth at 10 µM (IGROV-1): < 10%
zone of inhibition at 1000 µg/mL (Bacillus spizizenii [11]): > 13 mm
inhibition of growth at 10 µM (HCT-15): 9.63%
inhibition of growth at 10 µM (NCI-H522): 63.4%
inhibition of growth at 10 µM (RPMI-8226): < 10%
MBC (Pseudomonas aeruginosa [12]): 100 µg/mL (≈ 343 µM)
inhibition of growth at 10 µM (A498): 3.17%

MIC (Bacillus spizizenii [3]): 25 µg/mL (≈ 99.5 µM)
MIC (Staphylococcus aureus [6]): 12.5 µg/mL (≈ 49.7 µM)
MIC (Escherichia coli [8]): 50 µg/mL (≈ 199 µM)
SMILES: Cc1nc(N)sc1C(=O)Nc1ccc(F)cc1
inhibition of growth at 10 µM (NCI-H226): 5.62%
inhibition of growth at 10 µM [1]: 11.8%
inhibition of growth at 10 µM [2]: 14.2%
inhibition of growth at 10 µM (K562): < 10%
inhibition of growth at 10 µM (PC-3): < 10%
MBC (Escherichia coli [4]): 100 µg/mL (≈ 398 µM)
inhibition of growth at 10 µM (HCT-116): < 10%
zone of inhibition at 1000 µg/mL (Staphylococcus aureus [5]): > 13 mm
inhibition of growth at 10 µM (SK-MEL-5): 6.65%
growth inhibition (GI) (Aspergillus niger): inactive
inhibition of growth at 10 µM (CCRF-CEM): < 10%
inhibition of growth at 10 µM (MCF7): 2.21%
inhibition of growth at 10 µM (UACC-62): 3.24%
inhibition of growth at 10 µM (T47D): < 10%
inhibition of growth at 10 µM (SK-MEL-2): 67.3%
inhibition of growth at 10 µM (SNB-75): 5.4%
inhibition of growth at 10 µM (MDA-MB-468): 9.63%
zone of inhibition at 1000 µg/mL (Pseudomonas aeruginosa [9]): > 13 mm
MBC (Staphylococcus aureus [10]): 25 µg/mL (≈ 99.5 µM)
inhibition of growth at 10 µM (HCC 2998): 11.8%
inhibition of growth at 10 µM (U-251): 5.77%
inhibition of growth at 10 µM (IGROV-1): < 10%
zone of inhibition at 1000 µg/mL (Bacillus spizizenii [11]): > 13 mm
inhibition of growth at 10 µM (HCT-15): < 10%
inhibition of growth at 10 µM (NCI-H522): 9.55%
inhibition of growth at 10 µM (RPMI-8226): < 10%
inhibition of growth at 10 µM (A498): 3.67%
